Key:
[1] = target: MDM2 (Homo sapiens, UniProt Q00987); assay type: binding; settings: SAR summary, unsubstituted indole
[2] = test system: p53; test: Western blot analysis in MOLM-13 cells; assay type: cell-based, human; settings: 20 μM; 6, 12, 24 h
[3] = test system: MDM2; test: Western blot analysis in MOLM-13 cells; assay type: cell-based, human; settings: 20 μM; 6, 12, 24 h
[4] = test system: MDM4; test: Western blot analysis in MOLM-13 cells; assay type: cell-based, human; settings: 20 μM; 6, 12, 24 h
How it was run: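 MOLM-13 cells (wt p53) grown in RPMI 1640 with 10% heat-inactivated FBS, harvested in log phase. Treated with 20 µM test compound or left untreated, then lysed at 6, 12 and 24 h (1 × 10^6 cells). Equal protein run on 12% SDS-PAGE and electroblotted to PVDF. Loading checked by Ponceau S and β-actin. HRP secondaries with chemiluminescent detection.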

[5] = test system: caspase 3 and 7; test: CaspaseGlo 3/7 assay in MOLM-13 cells; assay type: cell-based, human; settings: 20 μM, 24 h, relative to untreated control
[6] = test system: primary AML blasts; test: Apoptosis; assay type: cell-based, human; settings: 20 μM, 72 h
[7] = test system: PBMCs; test: Viability of freshly isolated PBMCs; assay type: cell-based, human; settings: 72 h, data not shown
[8] = test system: MOLM-13 cells; test: Apoptosis analysis Annexin-V/PI; settings: for viable cells: separated enantiomers, after 72 h

Chain of MDM2 (Homo sapiens, UniProt Q00987) (Q00987 1-125): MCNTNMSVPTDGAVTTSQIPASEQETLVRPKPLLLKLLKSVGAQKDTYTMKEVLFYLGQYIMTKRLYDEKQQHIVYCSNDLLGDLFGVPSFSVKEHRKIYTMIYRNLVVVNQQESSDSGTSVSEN

In the case of `CC(=O)N(CC(C)C)C(C(=O)NCc1ccccc1)c1c[nH]c2ccccc12` (stereo not shown) [5a], the “activity (binding to MDM2) in words” value [1] is reported as “inactive”.
In the case of (+)-YH239-EE, the “induction of p53” value [2] is reported as “induction of p53 could be observed after 6 h”, the MDM2 levels [3] is reported as “MDM2 levels raised after 12 h” and the “level of MDM4” value [4] is reported as “no effect”. The “activation of caspase 3 and 7” value [5] was “significant higher activation of caspase 3 and 7 after 24 h than (−)-YH239-EE and Nutlin-3”, the “response of patient samples with lower blast (<45%) counts” value [6] was “no response” and the “share of tested samples with increased induction of apoptosis” value ([6]; 8 primary patient samples) was 2/3. The “toxic effect on PBMCs (viability)” value [7] was “less cytotoxic than Nutlin-3” and the viable cells [8] was 13.7%.
In the case of `CCOC(=O)c1[nH]c2cc(Cl)ccc2c1C(C(=O)NC(C)(C)C)N(C=O)Cc1ccc(Cl)cc1` (single isomer, unassigned; (-)) [(−)-YH239-EE], the viable cells [8] is reported as 51.5%.
With `COc1ccc(C2=N[C@@H](c3ccc(Cl)cc3)[C@@H](c3ccc(Cl)cc3)N2C(=O)N2CCNC(=O)C2)c(OC(C)C)c1` [Nutlin-3, reference compound] the “toxic effect on PBMCs (viability)” value [7] was “higher toxic effect on PBMCs than (+)-YH239-EE” and the “apoptotic effect in words” value ([8]; 20 μM, 72 h) was “high induction of apoptosis”.
In the case of `CC(=O)N(Cc1ccccc1)C(C(=O)NCc1ccccc1)c1c[nH]c2ccccc12` (stereo not shown) [5b], the “activity (binding to MDM2) in words” value [1] is reported as “inactive”.

— publication PMC3985958 (ACS Chemical Biology, 2014)
